Compounds with a hit are over-represented: about 6.4% of the library has one in this group of screens.
CHOP inhibitor – inhibitors of CHOP promoter induction, primary screen, cell-based, unfolded protein response, luciferase reporter; 3.8% of 220,000 active; CHO-K1 CHOP-promoter luciferase, tunicamycin-induced, 15-18 h; inhibition, % at 10 µM;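 active = compounds that reduced the stress-induced luciferase reporter signal by more than about 70% of percent inhibition, limit read from the data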;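 note: 0% = tunicamycin plus vehicle and 100% = wells without tunicamycin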
EBV gp42 inh – Epstein-Barr virus gp42 inhibitors, primary screen, biochemical, uHTS, fluorescence polarization | inhibition, % (tested at 21.74 µM) | AID 1085, 2008 | Glycoprotein 42 (Epstein-Barr virus (strain AG876)), Q1HVG2 | 0.42% of 220,000 active | Fluorescence polarization binding assay, mP read-out; in the data active = inhibition above about 50%
Target sequence (Q1HVG2 whole entry, looked up): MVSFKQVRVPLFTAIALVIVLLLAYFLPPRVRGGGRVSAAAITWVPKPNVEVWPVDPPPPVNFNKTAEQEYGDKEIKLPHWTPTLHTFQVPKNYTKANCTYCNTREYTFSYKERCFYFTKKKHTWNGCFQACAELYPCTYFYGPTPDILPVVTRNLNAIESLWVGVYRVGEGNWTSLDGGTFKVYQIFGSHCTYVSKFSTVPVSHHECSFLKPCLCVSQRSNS
NR3A LBD binder – binders of NR3A ligand-binding domain, primary screen, biophysical, differential scanning fluorimetry, uHTS. NR3A LBD differential scanning fluorimetry, Tm shift; 0% = protein alone, 100% = glycine-bound protein. Tm shift relative to glycine control, % at 25 µM. Glutamate receptor ionotropic, NMDA 3A (GRIN3A) ligand-binding domain. 2.5% of 340,000 active. AID 1259313, 2017;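 active = melting temperature shift of at least 10% of the positive control shift, at one fixed dose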
WT yeast gro inh – growth inhibition of WT strain, primary screen, mitochondrial fusion inhibitor project, WT and mutant strains, chemical genetic; inhibition, % at 10 µM; 2.1% of 190,000 active; mitochondrial fusion phenotypic screen; in the data active = inhibition above about 58%; tested in S. cerevisiae
MPTP inh – mitochondrial permeability transition pore inhibitors, primary screen, biochemical, isolated mouse mitochondria, absorbance | Ca2+ swelling absorbance, 30 min | AID 602449, 2012 | inhibition, % at 10 µM | 1.4% of 360,000 active;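 active = inhibition of 50% or more, scaled per plate between neutral and stimulator controls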;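 note: 0% = DMSO wells given calcium and 100% = 1 mM EGTA wells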
TbMetRS inhib – T. brucei MetRS inhibitors, primary screen, biochemical, luminescence | inhibition, % at 11.9 µM | 0.4% of 360,000 active | purified T. brucei MetRS, ATP depletion, Kinase-Glo luminescence;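 active = inhibition above a per-plate cutoff of the control wells' mean inhibition plus 3 SD, cut at about 5.5% in these data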;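 note: 0% = DMSO wells median and 100% = median of wells with control inhibitor compound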
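Material: T. brucei methionyl-tRNA synthetase, purified; reagent: substrates ATP, L-methionine and bulk Escherichia coli tRNA; dosing: 11.9 µM single point; timing: 15 min plus 2 h at 25 °C; detection: luminescence of leftover ATP; evaluation: % inhibition; control set: DMSO-only wells as low control; replicates: singlicate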
Numbers without * were called inactive; nt = not tested or not shown; + = active, no number.

SMILES | CHOP inhibitor | EBV gp42 inh | NR3A LBD binder | WT yeast gro inh | MPTP inh | TbMetRS inhib
COC(=O)CSc1ccc2nnc(-c3ccc(OC)c(OC)c3)n2n1 | 27 | -7 | -1 | 15 | -2 | 0
NC(=O)NC(=O)COC(=O)c1ccccc1Oc1ccccc1 | 54 | -33 | 11* | 7 | 3 | 2
CCOc1cc(C2C(C#N)=C(N)Oc3n[nH]c(-c4ccccc4)c32)ccc1O (stereo not drawn) | 20 | -13 | -1 | 8 | 1 | 1
CC(C)OC(=O)c1ccc(NC(=O)Cn2c(-c3nonc3N)nc3ccccc32)cc1 | -17 | 1 | 19* | -8 | 2 | 0
O=C(CN(c1ccc(Cl)c(C(F)(F)F)c1)S(=O)(=O)c1ccccc1)N1CCOCC1 | 26 | -10 | 14* | -5 | 2 | 0
Cc1cccc(C(=O)Oc2ccc(/C=N/NC(=O)c3ccncc3)cc2)c1 | 21 | -6 | -16 | -15 | 0 | 0
NS(=O)(=O)c1cccc(NC(=O)CCSc2ccccc2Cl)c1 | 4 | -18 | -21 | -7 | 4 | 0
CCOC(=O)c1sc(=S)n(C)c1NC(=O)c1ccccc1 | 5 | -33 | 16* | 5 | 2 | 0
CC[C@@]12C(=O)N(c3cccc(Br)c3)C(=O)N1[C@H](c1ccc(Br)cc1)[C@@H]1C(=O)N(C(C)(C)C)C(=O)[C@@H]12 | nt | nt | -5 | nt | -2 | 0
Cc1nn(-c2cccc(C(F)(F)F)c2)c(=O)c2ccccc12 | nt | nt | -1 | nt | 1 | 0
CCc1ccc(C(C)NC(=S)NC2CCCCC2)cc1 (stereo not drawn) | nt | nt | -4 | nt | 4 | -1
COc1ccc(Nc2nc(N3CCN(S(=O)(=O)N(C)C)CC3)nc3ccccc23)cc1 | nt | nt | 2 | nt | 0 | 1
C=CCn1c(O)c(N=O)c2ccccc21 | 2 | -10 | -4 | nt | 0 | 0
C1=C(c2ccccc2)N2CCN=C2S1 | 86* | 2 | -9 | 8 | 0 | -1
CC(=O)Nc1nc(C)c(CCC2OCCO2)c(=O)[nH]1 | 4 | -8 | 12* | nt | 0 | -1
Cc1ccc(CSc2nc(N)cc(N)n2)cc1 | nt | nt | -1 | nt | -1 | 0
O=[N+]([O-])c1ccc2[nH]cc(S(=O)(=O)N3CCN(c4cccc(Cl)c4)CC3)c2c1 | nt | nt | 27* | nt | 4 | 0
CC1(C)N([O-])C(c2ccccc2)=C[N+](=O)C1(C)C | -20 | -14 | 681* | 19 | 0 | -2
O=C(C1CCC1)N1CCN(c2cccc(C(F)(F)F)c2)CC1 | nt | nt | -4 | nt | 0 | 0
FC(F)(F)c1nnc2c(Sc3ccccc3)nc3ccccc3n12 | 33 | -21 | 0 | -25 | 1 | 1
O=C(N/N=C/c1ccc(-c2cccc(C(F)(F)F)c2)o1)c1ccccc1O | 90* | -31 | 20* | 7 | 31 | 0
CCN1C(=O)CSC1=Nc1ccc(C(=O)OC)cc1 | nt | nt | nt | nt | -2 | 0
N=c1c2c(ncn1Cc1ccco1)Oc1c(ccc3ccccc13)C2c1ccccc1 (stereo not drawn) | 89* | -7 | -2 | 69* | 4 | 0
Clc1cccc(-c2csc(Nc3cccnc3)n2)c1 | 37 | -9 | 29* | nt | -1 | 0
Cc1ccc(NC(=O)NNS(=O)(=O)c2ccc(Br)cc2)cc1 | 24 | -22 | 8 | -1 | -2 | 1
SMILES | CHOP inhibitor | EBV gp42 inh | NR3A LBD binder | WT yeast gro inh | MPTP inh | TbMetRS inhib
Cc1ccc(Oc2ccc3c(c2)C(=O)N(c2ccc(S(=O)(=O)Nc4nccs4)cc2)C3=O)cc1 | -15 | 3 | 1 | -5 | 4 | 2
S=C(Nc1cccc(Cl)c1)N(CCCN1CCCC1)Cc1cccn1Cc1ccc(Cl)cc1 | 14 | 3 | -8 | 81* | 5 | 2
CCN(CC)c1ccc(/C=C(\C#N)C(=O)c2ccc(Br)cc2)cc1 | -1 | + | -9 | 30 | 6 | 0
Oc1ccc(/C=N/Nc2ncc(Br)cn2)c(O)c1 | 54 | 7 | 31* | 31 | 1 | 0
COc1ccc2[nH]c3nc(SCC(=O)Nc4cccc(NC(C)=O)c4)nnc3c2c1 | nt | nt | 1 | nt | 0 | 4
O=C(CSc1ccc2nnc(CCNC(=O)c3ccccc3)n2n1)NC1CCCC1 | nt | nt | -2 | nt | -1 | 0
Oc1ccc2c(c1)oc1cc(O)ccc12 | 23 | -2 | 18* | -3 | 2 | 0
CCc1ccccc1NC(=O)c1cc(S(=O)(=O)N2CCc3ccccc32)cn1C | nt | nt | 0 | nt | 1 | 0
COc1cccc(/C=C2\CCc3ccccc3C2=O)c1 | -14 | 2 | 22* | nt | 0 | -1
CCCCCC(=O)Nc1cccc(C2=NOC3(C2)C[C@H](C(N)=O)N(C(=O)[C@H]2CCC(=O)N2)C3)c1 (stereo partly drawn) | -2 | -8 | 12* | nt | 0 | 0
O=[N+]([O-])c1ccc(NCc2ccccc2)nc1 | -8 | 1 | 6 | 18 | 3 | 0
CCOc1ccc(C(c2c(NC(=O)c3ccccc3)sc(C)c2C)N2CCN(C)CC2)cc1 (stereo not drawn) | 26 | 12 | 0 | 78* | 2 | -1
O=C1/C(=C\c2cccs2)N=C(c2cccs2)N1Nc1ccccc1 | 46 | 29 | -4 | 27 | 5 | 0
COc1cccc(NC(=O)c2ccc(-c3ccc([N+](=O)[O-])cc3)o2)c1 | 14 | -21 | 17* | 8 | 0 | 0
Cc1cccn2c(=O)c3cc(C(=O)NCCCOC(C)C)sc3nc12 | nt | nt | -1 | nt | 1 | -1
COc1ccccc1OCC(=O)Nc1cccc(S(=O)(=O)NC2=NCCCCC2)c1 | nt | nt | 1 | nt | 0 | 0
CN(C)CCNC(=O)c1ccc(Cl)s1 | -16 | -20 | 6 | -15 | 0 | -2
Cc1nn(Cc2ccccc2)c(Cl)c1C(=O)OCC(=O)NC(=O)NC12CC3CC(CC(C3)C1)C2 | 67 | -4 | 17* | 20 | 17 | 0
CN1CCN(C(=O)c2cccn(Cc3c(Cl)cccc3Cl)c2=O)CC1 | nt | nt | 1 | nt | 1 | -1
COc1cc(NC(=O)Cn2c(=O)n(-c3cccc(C)c3)c(=O)c3c(C)c(C)sc32)cc(OC)c1 | 92* | -21 | -77 | -9 | -11 | -1
Cc1ccc(S(=O)(=O)n2c3ccc(Cl)cc3c3nc(C)sc32)cc1 | 35 | -8 | 27* | 64* | 3 | 0
Cc1ccc(OCC(=O)Nc2ccc(-c3nc4ncccc4o3)cc2)c(C)c1 | 84* | -16 | 10 | 0 | -4 | 0
O=C(CCc1ccccc1)c1c(O)cc(O)cc1O | -7 | 6 | 13* | nt | 5 | 1
COc1ccc(CCNC(=O)CSc2nnc3c(n2)[nH]c2ccc(F)cc23)cc1OC | nt | nt | 0 | nt | 0 | 0
